According to ChEMBL document CHEMBL4477193, “The Natural Product Essramycin and Three of Its Isomers Are Devoid of Antibacterial Activity” (J Nat Prod, 2016):
Active and inactive are the calls of the source.

What was measured:
Format in all cases: functional, organism-based
Klebsiella aerogenes = assay: Antibacterial activity against Enterobacter aerogenes ATCC 35029 up to 128 ug/ml after 16 to 20 hrs by broth microdilution assay
Outline: (§1)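 MIC testing across a concentration series whose top concentration was 128 μg/mL. The E. faecium strain is NCTC 7171 (ATCC 19734). The testing method follows an earlier report.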

Klebsiella pneumoniae = assay: Antibacterial activity against Klebsiella pneumoniae ATCC 700603 up to 128 ug/ml after 16 to 20 hrs by broth microdilution assay; outline: as §1
Enterococcus faecium = assay: Antibacterial activity against Enterococcus faecium ATCC 19734 up to 128 ug/ml after 16 to 20 hrs by broth microdilution assay; outline: as §1
Acinetobacter baumannii = assay: Antibacterial activity against Acinetobacter baumannii ATCC 17961 up to 128 ug/ml after 16 to 20 hrs by broth microdilution assay; outline: as §1
Pseudomonas aeruginosa = assay: Antibacterial activity against Pseudomonas aeruginosa ATCC 27853 up to 128 ug/ml after 16 to 20 hrs by broth microdilution assay; outline: as §1
Staphylococcus aureus = assay: Antibacterial activity against Staphylococcus aureus ATCC 29213 up to 128 ug/ml after 16 to 20 hrs by broth microdilution assay; outline: as §1
Escherichia coli = assay: Antibacterial activity against Escherichia coli ATCC 25922 up to 128 ug/ml after 16 to 20 hrs by broth microdilution assay; outline: as §1

Measured: Activity

Cc1cc(=O)n2nc(CC(=O)c3ccccc3)nc2[nH]1
inactive: all assays above

Cc1cc(=O)[nH]c2nc(CC(=O)c3ccccc3)nn12
inactive: all assays above

Cc1cc(=O)n2c(CC(=O)c3ccccc3)nnc2[nH]1
inactive: all assays above

Cc1cc(=O)[nH]c2nnc(CC(=O)c3ccccc3)n12
inactive: all assays above
